Bioassay records deposited in PubChem by The Scripps Research Institute Molecular Screening Center.
This is a sample that favours compounds with a hit; in the whole collection about 4.6% have one here.
CHO parental Ca = counter-screen: ATP calcium response change in parental CHO cells | parental CHO-K1, ATP-induced calcium, Fluo-8 fluorescence | inhibition, % at 5.6 µM | 0.63% of 330,000 active;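 active means inhibition above that plate's mean sample inhibition plus 3 SD, cut at about 26% in these data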;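 further: 0% = ATP-challenged DMSO wells and 100% = DMSO wells without ATP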
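Assay system – parental CHO cells · Reagent – ATP stimulus · Detection – intracellular calcium via Fluo-8 no-wash fluorescent dye · Evaluation – percent inhibition of ATP-evoked calcium rise, normalized to controls · Controls – ATP wells versus no-ATP DMSO wells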
OX1R antag-1 = antagonists of human orexin 1 receptor (OX1R) | O43613 | OX1R-expressing cells, FRET antagonist read-out | inhibition, % at 6.6 µM | 1.8% of 330,000 active; in the data active means inhibition mostly above about 38%, no sharp cut-off; inactive means mostly below about 40%;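 further: 0% = agonist challenge alone and 100% = reference antagonist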
TAAR1 ag = agonists of human TAAR1. 0.99% of 360,000 active. CHO RD-HGA16 TAAR1, Fluo-8 calcium fluorescence; vehicle wells 0%, saturating PEA agonist 100%. AID 624467. activation, % at 3 µM;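 active means activation above the mean activation of all test compounds in the run plus 3 SD, cut at about 38% in these data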
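System: CHO RD-HGA16 cells carrying human TAAR1 plus Gα16; Incubation: 17-24 h seeding, 75 min 37 °C dye, 30 min RT; Measured by: Fluo-8 fluorescence, 5 s baseline then 140 s kinetic read; Control set: DMSO and PEA EC100; Replication: single well for each compound.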
TAAR1 antag = antagonists of human TAAR1 | AID 624466 | 1.5% of 360,000 active | inhibition, % at 3 µM | Q96RJ0 | CHO RD-HGA16 TAAR1, Fluo-8 calcium fluorescence, antagonist;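 active means inhibition above a per-plate cutoff, the mean inhibition of test compounds on that plate plus 3 SD, cut at about 49% in these data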;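 further: 0% = DMSO plus EC80 beta-PEA response and 100% = DMSO alone without agonist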
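Test system – hTAAR1-expressing CHO RD-HGA16 cells, Gα16-coupled · Also added – β-PEA at EC80 concentration, post-compound challenge · Compound – 3 µM, single point · Incubation – dye loading 75 min at 37 °C, then 30 min room temperature · Measured by – Fluo-8 intracellular calcium dye fluorescence, real-time kinetic reads · Benchmarks – vehicle and agonist controls · Replicates – singlicate, one well per test compound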
OX1R antag-2 = antagonists of human orexin 1 receptor. O43613. CHO/OX1R cells, Fluo-8 calcium fluorescence, orexin A. inhibition, % at 5 µM. 0.43% of 330,000 active. AID 434989;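 active means inhibition above its plate's threshold, mean inhibition of all tested compounds on the plate plus 3 SD, cut at about 37% in these data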;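 further: 0% = orexin A challenge wells and 100% = SB-334867-A antagonist wells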
GPR7 antagonist = blocks human GPR7 receptor signaling; AID 1861; P48145; 1.1% of 290,000 active; inhibition, % at 4.4 µM; GPR7-expressing cells, fluorescence antagonist assay; in the data active means inhibition above about 16%, passing the limit was not always enough;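 further: cells stimulated with the agonist NPW; 0% = agonist with vehicle and 100% = vehicle without agonist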
Target sequence (P48145 whole entry, looked up): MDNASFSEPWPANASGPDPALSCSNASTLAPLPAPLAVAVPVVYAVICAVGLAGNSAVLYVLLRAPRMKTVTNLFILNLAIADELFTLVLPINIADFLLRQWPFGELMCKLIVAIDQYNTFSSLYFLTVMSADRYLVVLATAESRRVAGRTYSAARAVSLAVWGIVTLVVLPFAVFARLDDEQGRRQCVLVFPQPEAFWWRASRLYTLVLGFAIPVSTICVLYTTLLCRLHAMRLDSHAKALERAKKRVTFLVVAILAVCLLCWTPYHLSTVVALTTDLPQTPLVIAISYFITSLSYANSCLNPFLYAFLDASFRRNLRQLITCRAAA
TAAR1 nonsel count = nonselective antagonist in TAAR1 antagonist counter-screen; shares compounds with TAAR1 antag; counterscreen cell line, calcium fluorescence, antagonist mode; inhibition, % at 3 µM; 77% of 2,400 active; AID 651780; in the data active means inhibition above about 22%;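 further: CHO-Ga16 host cells stimulated with ATP at an EC80 level; 0% = agonist EC80 plus vehicle and 100% = vehicle without agonist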
TAAR1 antag conf = human TAAR1 antagonism, confirmed. shares compounds with TAAR1 antag. TAAR1-expressing cells, fluorescence antagonist read-out. inhibition, % at 3 µM. 40% of 2,400 active; in the data active means inhibition above about 49%;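 further: CHO-Ga16 host cells challenged with agonist PEA near its EC80; 0% = agonist at EC80 plus vehicle and 100% = vehicle with no agonist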
Ga16 nonsel ag = nonselective Ga16 agonist in TAAR1 antagonist counter-screen. shares compounds with TAAR1 antag. Ga16-expressing cells, calcium fluorescence, agonist counterscreen. activation, % at 3 µM. 18% of 2,400 active; in the data active means activation above about 12%;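 further: 0% = vehicle wells and 100% = saturating stimulus response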
TAAR1 ag counter = TAAR1 agonism, antagonist counter-screen; shares compounds with TAAR1 antag; hTAAR1 cell line, fluorescence activation, agonist mode; activation, % at 3 µM; 2% of 2,400 active; in the data active means activation above about 37%;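 further: CHO cells stably expressing TAAR1 with calcium dye readout; 0% = DMSO vehicle and 100% = full agonist response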
Numbers without * were called inactive; / = no result shown.

SMILES	CHO parental Ca	OX1R antag-1	TAAR1 ag	TAAR1 antag	OX1R antag-2	GPR7 antagonist	TAAR1 nonsel count	TAAR1 antag conf	Ga16 nonsel ag	TAAR1 ag counter
COc1ccc2c(c1OC)C(=O)N1c3ccccc3C(=O)N(c3ccc(F)cc3)C21 (stereo not drawn)	-17.4	35.2	19.3	82.1*	-23.8	16.4	28.0*	49.4*	8.2	11.3
Cc1ccc(C(=O)OCc2nnc(-c3ccccc3)o2)s1	-1.1	11.3	4.2	-3.7	-16.9	/	/	/	/	/
CC(C)N1CCN(C(=O)c2ccc(NC(=O)c3ccc(Br)o3)cc2)CC1	1.0	11.4	3.0	3.3	3.9	/	/	/	/	/
Cc1cc(C)cc(OCC(=O)Nc2cccc(-c3nc4ncccc4o3)c2)c1	-0.6	19.4	7.5	70.4*	-22.3	-14.2	30.8*	58.0*	9.5	13.1
COC(=O)CNC(c1ccccc1)c1cc(C)ccc1NC(=O)c1cccc(Cl)c1 (stereo not drawn)	-25.1	16.0	0.4	66.7*	-32.2	24.1*	22.8*	46.7	3.4	8.7
O=C1c2ccccc2C(=O)N1CCC#Cc1ccc2cc(CCCO)oc(=O)c2c1	2.5	8.4	19.1	69.0*	43.7	/	61.3*	75.5*	23.8*	35.7
C=CC[C@H](CC(=O)NCCO)C(=O)N[C@H](COC(=O)[C@H](CC=C)CC(=O)OC(C)(C)C)Cc1c[nH]c2ccccc12	-24.7	4.0	10.3	49.0*	-10.5	/	21.3	41.0	6.6	7.9
CCn1c(Cn2nnc(-c3ccccc3)n2)nnc1SCC(=O)Nc1ccc(C(C)=O)cc1	-29.9	10.5	0.5	-6.8	-13.4	-12.8	/	/	/	/
CC1(C)N=C(SCC(=O)Nc2ccccc2)C(c2ccc(Cl)cc2)=N1	-9.9	37.6	8.2	53.7*	-15.5	-0.9	19.9	21.9	7.0	1.9
COc1ccc2c(c1OC)C(=O)N1c3ccccc3C(=O)N(c3ccccc3)C21 (stereo not drawn)	-22.4	18.4	22.2	62.8*	-24.0	11.4	32.3*	51.4*	12.2*	10.9
c1ccc(CCc2cn(C[C@H]3CC[C@@H]([C@@H]4CC[C@H](Cn5cc(CCc6ccccc6)nn5)O4)O3)nn2)cc1	-5.9	16.7	26.4	56.9*	-21.6	7.6	31.8*	56.5*	12.9*	12.8
C=CCn1c(SCCN)nnc1-c1cccc(S(=O)(=O)N2CCOCC2)c1	/	/	0.4	6.8	/	/	/	/	/	/
CC(C)=N/N=C1/NC(=O)C(c2ccc(Cl)cc2)S1 (stereo not drawn)	/	/	27.4	54.6*	/	/	0.7	-2.9	2.6	3.0
COc1ccc2c(C(=O)NCc3ccc4c(c3)OCO4)c(-c3ccc(S(C)(=O)=O)cc3)sc2c1	-2.1	4.6	21.0	63.6*	1.4	/	36.0*	54.7*	7.8	12.2
Cc1cccc(CN2CCc3c([nH]c4ccccc34)C2)c1	2.8	10.6	0.6	-10.3	-12.4	17.7	/	/	/	/
O=C(Cc1c[nH]c2ccccc12)Nc1ccc(Nc2cccnc2)c(Br)c1	/	/	2.4	42.3	/	/	/	/	/	/
CCOC(=O)N1CCN(CCC(=O)c2ccc(Br)cc2)CC1	/	/	14.6	3.6	/	4.8	/	/	/	/
O=C1N[C@@H](Cc2ccccc2)COC(=O)[C@@H](Cc2ccc(F)cc2)CC/C=C/C[C@H]1CC(=O)N(CCO)Cc1ccccc1	-10.3	13.4	29.9	65.8*	20.1	/	30.5*	43.7	10.6	14.9
CCOc1ccc(-c2ccc(/C=C3/C(=N)N4C=CSC4=NC3=O)o2)c([N+](=O)[O-])c1	-11.2	8.4	5.4	5.0	-6.2	-10.0	/	/	/	/
CCOc1ccc(C2CC(c3cccc(Cl)c3)n3nc(N)nc3N2)cc1 (stereo not drawn)	-7.5	19.5	1.5	2.4	-6.4	-2.5	/	/	/	/
